Assay outcomes deposited in PubChem by several laboratories.
This is a sample that favours compounds with a hit; in the whole collection about 5.1% have one here.
STAT3 blocker = reduces IL-6 driven STAT3 reporter signal | U3A cells, IL-6 STAT3-luciferase reporter, luminescence; host cell line lacks STAT1 | inhibition, % at 5.5 µM | AID 862 | 190,000 compounds, 0.89% hits;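 active = inhibition above the mean inhibition across all screened compounds plus 3 SD, cut at about 44% in these data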;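 also: 0% = DMSO only wells and 100% = 100 µM nifuroxazide control wells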
STAT1 activator = increases IFN-gamma driven STAT1 reporter signal. 200,000 compounds, 2.6% hits. activation (% of control), % at 5.5 µM. NIH 3T3 STAT1-luciferase reporter, luminescence; 100% = IFN-gamma alone, no compound;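 active = activation above the screen-wide mean activation plus 3 SD, cut at about 130% in these data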;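 also: raw ratio to IFN-gamma control signal so 100% means no change and 0% no light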
STAT1 blocker = reduces IFN-gamma driven STAT1 reporter signal. NIH 3T3 STAT1-luciferase reporter, luminescence. 200,000 compounds, 0.35% hits. AID 920. inhibition, % at 5.5 µM;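 active = inhibition above a set limit, the mean inhibition across all tested compounds plus 3 SD, cut at about 34% in these data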;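 also: 0% = IFN-gamma with DMSO and 100% = IFN-gamma with 300 µM nifuroxazide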
NF-kB neuron act = NF-kB expression increase, human neuronal cells | 190,000 compounds, 1.6% hits | fold change at 12.5 µM | AID 1239 | NF-kB reporter expression; active compounds read high; in the data active = fold change above about 3.3
APP 5'UTR act = activates APP 5'UTR luciferase reporter. SH-SY5Y APP 5'UTR luciferase reporter, luminescence; zero percent = DMSO vehicle wells. 190,000 compounds, 1% hits. AID 1276. activation, % at 2 µM;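 active = activation above a set limit, based on mean plus 3 SD of controls, cut at about 140% in these data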
STAT3 act = activators of IL-6 induced STAT3 signaling; AID 871; U3A cells, IL-6 STAT3-luciferase reporter, luminescence; 100% = signal with IL-6 EC80 alone; 190,000 compounds, 0.91% hits; activation (% of control), % at 5.6 µM;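 active = activation above the screen-wide mean of compound activation plus 3 SD, cut at about 130% in these data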;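 also: 0% = background luminescence of wells with medium and substrate only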
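Assay system – human STAT1-deficient U3A cells with stable STAT3-luciferase reporter · Also added – IL-6 (33 ng/mL) · Schedule – compound 1 h, then IL-6 6 h at 37 °C · Technique – reporter luminescence signal · Evaluation – % activation versus median of IL-6-stimulated wells · Benchmarks – IL-6-only wells as 100% reference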
* = called active by the depositor; . = no result given.

SMILES	STAT3 blocker	STAT1 activator	STAT1 blocker	NF-kB neuron act	APP 5'UTR act	STAT3 act
N/C(=N\OC(=O)Cc1ccccc1)c1ccccc1Cl	1.4	147.4*	-51.1	1.64	48.2	100.5
C(=N\Nc1nc(-c2ccccc2)cs1)/c1cccs1	-13.6	144.9*	-53.5	7.37*	47.0	122.1
COc1cc2ccccc2cc1C(=O)OCC(=O)N1CCOCC1	13.7	101.3	-3.1	1.11	24.5	92.1
Nc1c(C(=O)N2CCOCC2)sc2nc3c(cc12)CCC3	13.9	121.8	-25.7	3.37*	109.0	90.1
CSc1nc2ccc(NC(=O)c3ccc(F)c(F)c3)cc2s1	9.3	140.0*	-44.9	2.39	48.7	93.3
Cc1ccc(-c2csc(N/N=C/c3ccco3)n2)cc1	25.9	115.5	-16.9	2.92	24.8	80.5
Cc1ncoc1C(=O)N1CCCC(C(=O)c2ccc(-c3ccccc3)cc2)C1 (stereo unspecified)	2.7	98.5	0.0	0.82	0.1	101.5
COc1ccccc1N1CCN(C2CCN(S(=O)(=O)c3ccc4ccccc4c3)CC2)CC1	37.8	101.0	-1.1	0.51	0.7	72.3
COc1ccc(/C=C/C(=O)c2ccc(O)cc2)cc1CN1CCOCC1	10.3	97.9	2.3	3.7*	17.9	90.9
O=C(O)c1ccccc1Nc1ccc([N+](=O)[O-])cc1	-15.2	139.3*	-44.1	2.27	2.5	110.2
O=S(=O)(CCc1nc2ccccc2s1)c1ccc(Cl)cc1	5.6	95.3	5.0	1.11	-13.3	99.0
[O-]/C(=C(\C(=S)Nc1cccc2ccccc12)[n+]1ccccc1)c1ccc2c(c1)OCCO2	-30.9	96.2	4.1	0.57	0.1	133.9*
c1ccc(-c2nnc(-c3ccccc3)o2)cc1	4.3	138.6*	-43.4	4.59*	163.4*	98.7
Cc1cc2c(=O)[nH]c(Cc3ccccc3)nc2s1	1.5	107.3	-8.2	1.19	-1.9	100.9
COC(=O)c1oc2ccc(OC)cc2c1N	9.9	108.0	-7.0	1.72	21.5	95.3
COc1ccc(C(=O)OCC(=O)N2CCCC2=O)c(OC)c1	-0.5	139.0*	-44.6	1.12	3.4	104.5
COc1cc([N+](=O)[O-])ccc1NC(=O)CSc1nc2ccccc2n1-c1ccccc1	-24.3	96.3	4.2	4.24*	13.2	117.8
c1ccc(-c2nc(-c3ccccn3)no2)cc1	98.3*	46.9	62.2*	1.8	63.7	20.1
O=C(Nc1ccc(N2CCOCC2)cc1)c1ccccc1SCC(=O)N1CCCC1	-7.0	103.9	-5.7	1.16	17.1	107.4
CSc1nc(-c2ccccc2)[nH]c(=S)c1C(C)=O	-31.5	95.3	5.1	1.23	-3.9	132.9*
COc1ccc(CN2CCNC(=O)C2CC(=O)NCCc2c[nH]c3ccccc23)c(OC)c1 (stereo unspecified)	3.2	101.6	-3.8	1.01	-21.0	103.5
Cc1cc(C)c(C(=O)CSc2nc3ccccc3c(=O)[nH]2)cc1C	8.4	102.0	-0.3	1.18	-4.1	97.1
C(=N\NC1=Nc2cccc3cccc1c23)/c1ccccc1	-48.7	179.8*	-89.4	1.57	-31.1	143.8*
O=S(=O)(C/C(=C/CO)S(=O)(=O)c1ccccc1)c1ccccc1	47.7*	260.0*	-174.6	0.93	-79.9	61.6
CCC(CC)C(=O)NCCc1cc2ccc(C)cc2[nH]c1=O	5.0	107.5	-8.4	1.08	5.3	100.2
SMILES	STAT3 blocker	STAT1 activator	STAT1 blocker	NF-kB neuron act	APP 5'UTR act	STAT3 act
CC(=O)NC1C(=O)Nc2c(C)cc(C)cc21 (stereo unspecified)	7.7	138.2*	-42.8	1.11	8.3	95.1
COCCn1c(C)cc(C(=O)COC(=O)c2ccc(Br)o2)c1C	-1.5	106.3	-7.2	1.06	268.0*	104.6
Cc1cccc(OCC(=O)NC(Cc2c[nH]c3ccccc23)C(=O)O)c1C (stereo unspecified)	-2.8	87.6	13.9	.	3.2	108.0
CCOC(=O)C1(Cc2ccc(Cl)cc2)CCN(C(=O)c2cscn2)CC1	6.8	93.8	4.9	0.97	-0.1	96.1
COC(=O)c1ccc(-n2c(C)cc(C(=O)CSc3ccc(NC(C)=O)cc3)c2C)cc1	-2.4	100.7	-0.7	0.92	-4.8	104.3
CC1(C)CC(=O)c2cc(N=C/C(C(=O)c3ccccc3)=C(\O)c3ccccc3)c(=O)oc2C1	7.2	132.5*	-38.1	1.29	37.7	99.2
Cc1cccc(OCC(=O)Nc2cccc(-c3nnc(-c4ccccc4)o3)c2)c1C	17.7	129.6*	-32.4	1.91	15.2	88.8
Nc1ccc2c(c1)sc1ccccc12	10.8	129.6*	-32.6	2.25	10.6	93.6
COc1cccc(NC(=O)/C=C/c2ccco2)c1	-9.5	127.7	-28.9	3.72*	73.5	108.3
